hiPSC survival – enhancers of human iPSC single-cell survival | survival enhancement, % at 20 µM | hiPSC single-cell survival, ATPlite luminescence; 100% = ROCK inhibitor wells, 0% = DMSO | 360,000 compounds, 0.044% hits; in the data active = survival enhancement above about 18%;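 also: cells exposed to compounds for 16 hours before the ATP read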
DAGLB inh – diacylglycerol lipase beta (human) inhibition. AID 504411. 340,000 compounds, 0.059% hits. HEK293T DAGLB membrane lysate, EnzChek fluorogenic substrate. inhibition, % at 5.17 µM. Q8NCG7; in the data active = inhibition above about 34%;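 also: 0% = enzyme with vehicle and 100% = wells lacking enzyme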
Target sequence (Q8NCG7 whole entry, looked up): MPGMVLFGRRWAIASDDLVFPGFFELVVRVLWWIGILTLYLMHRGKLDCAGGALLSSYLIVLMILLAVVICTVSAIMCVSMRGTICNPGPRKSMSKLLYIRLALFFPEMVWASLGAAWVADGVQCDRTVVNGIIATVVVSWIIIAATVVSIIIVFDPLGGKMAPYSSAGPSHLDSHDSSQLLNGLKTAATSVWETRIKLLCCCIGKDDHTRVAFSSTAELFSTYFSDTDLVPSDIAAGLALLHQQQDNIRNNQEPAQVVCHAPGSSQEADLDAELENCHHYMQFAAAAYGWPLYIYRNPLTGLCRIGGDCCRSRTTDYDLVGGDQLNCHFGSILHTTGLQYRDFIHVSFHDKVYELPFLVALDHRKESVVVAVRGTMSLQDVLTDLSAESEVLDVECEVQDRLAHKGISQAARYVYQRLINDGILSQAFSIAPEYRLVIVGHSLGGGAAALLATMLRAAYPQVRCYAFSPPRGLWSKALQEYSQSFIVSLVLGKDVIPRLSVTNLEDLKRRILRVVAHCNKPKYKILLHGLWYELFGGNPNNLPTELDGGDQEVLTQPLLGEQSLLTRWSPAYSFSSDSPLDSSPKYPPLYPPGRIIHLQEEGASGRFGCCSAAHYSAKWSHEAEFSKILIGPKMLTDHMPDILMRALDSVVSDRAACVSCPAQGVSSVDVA
Cneo AK release – Cryptococcus neoformans lysis via adenylate kinase release | C. neoformans lysis, adenylate kinase release luminescence, 4 h; normalised: neutral wells 0, clomiphene wells 100 | lysis activity, % at 15 µM | 360,000 compounds, 0.2% hits;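 active = mean lysis activity across replicates of at least 80%, whatever share of replicates individually reach that level; inactive = mean lysis activity below 80%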
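Assay system: Cryptococcus neoformans yeast cells / Dosing: single-point compound dose / Timing: 4 h at 37 °C static, read 1 h later / Measured by: luminescence of released adenylate kinase using an AK detection reagent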
SKN-1 inh – C. elegans SKN-1 inhibition | C. elegans VP596 Pgst-4::GFP/RFP ratio, acrylamide-induced, 24 h | inhibition, % at 21.8 µM | 360,000 compounds, 0.49% hits | AID 624304;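 active = interference check ratio from 0.5 to 1.5 plus GFP to RFP signal ratio inhibition reaching or exceeding a fixed threshold, cut at about 30% in these data, passing the limit was not always enough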
Ecoli rRNA inh – inhibits bacterial ribosomal RNA function over humanized ribosomes; AID 720706; 350,000 compounds, 1.6% hits; GFP signal change (wild-type ribosome), % (concentration not given with the values); E. coli WT GFP vs humanized-ribosome RFP mutants, fluorescence, 24 h; hits give low values; DMSO median 0, no signal -100;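 active = significant combined selectivity score with lowered wild-type GFP, culture density cut under 30%, mutant RFP and density less affected; inactive = any of these conditions unmet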
MT1-MMP act inh – inhibitors of human MT1-MMP activation | 360,000 compounds, 0.061% hits | GFP/RFP ratio change, % at 20 µM | P50281 | HT1080 RFP-PRO-GFP cells, GFP/RFP ratio fluorescence, overnight; percent of plate control window, DMSO zero;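 active = GFP/RFP ratio change of at least 30% with cell ATP level not reduced by more than half and red fluorescence within 50% of control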
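Assay system: HT1080 RFP-PRO-GFP cells. Benchmarks: DMSO vehicle wells and RFP-L50D-GFP reporter cell wells. Times: overnight cell settling, then overnight compound exposure, 37 °C, 5% CO2. Compound: 20 µM single dose, 1% DMSO. Read-out basis: GFP/RFP fluorescence ratio.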
Starred values were filed as active, the others as inactive. An excerpt weighted towards active compounds, which were near 1.8% of everything screened.

What do the screens show for `COc1ccc(N2C(=O)C3C(C2=O)C3(c2ccccc2)c2ccccc2)cc1` (stereo not drawn)?
hiPSC survival: -0.1; DAGLB inh: -3.5; SKN-1 inh: 10.1; Ecoli rRNA inh: -19.8*; MT1-MMP act inh: 0.7

Results for COc1ccccc1-c1ccc2c(c1)O[C@@H](CN(C)C(=O)c1ccncc1)[C@H](C)CN([C@@H](C)CO)S2(=O)=O ?
hiPSC survival: 3.7; DAGLB inh: -2.0; Cneo AK release: -0.9; SKN-1 inh: -9.9; Ecoli rRNA inh: 0.5; MT1-MMP act inh: 3.1

Results for COc1ccc(C(=O)c2cc3ccc(O)cc3oc2=O)cc1 ?
hiPSC survival: 0.2; DAGLB inh: 0.4; Cneo AK release: -0.3; SKN-1 inh: 2.4; Ecoli rRNA inh: -17.6*; MT1-MMP act inh: -4.2

What do the screens show for `COc1cccc(NC(=O)C2CCC(CNS(=O)(=O)c3cccs3)CC2)c1` (stereo not drawn)?
hiPSC survival: 0.3; DAGLB inh: -4.0; SKN-1 inh: 8.8; Ecoli rRNA inh: -21.1*; MT1-MMP act inh: -0.5

What do the screens show for `COc1ccc(N=Cc2cc(Cc3ccccc3Cl)cc([N+](=O)[O-])c2O)cc1OC`?
hiPSC survival: 0.4; DAGLB inh: 19.3; SKN-1 inh: 38.2*; MT1-MMP act inh: 12.7

Results for C[C@H]1CN([C@@H](C)CO)C(=O)c2cccc(N(C)C)c2O[C@@H]1CN(C)C(=O)Nc1cccc2ccccc12 ?
Cneo AK release: 84.5*; Ecoli rRNA inh: 2.8

What do the screens show for `COc1c(O)cc2c(c1O)C1OC(CO)C(O)C(O)C1OC2=O` (stereo not drawn)?
hiPSC survival: 0.1; DAGLB inh: 3.4; Cneo AK release: 0.3; SKN-1 inh: -10.8; Ecoli rRNA inh: -22.3*; MT1-MMP act inh: -1.4

How did COCC(=O)N(C[C@@H]1[C@@H](c2ccccc2)[C@H](CO)N1C(=O)NC(C)C)C(C)C do in these assays?
Cneo AK release: -1.7; Ecoli rRNA inh: 0.3

Results for C(#CC1CCCCC1)c1ccc2c(c1)COc1c3ccccc3nn1-2 ?
hiPSC survival: 9.1; DAGLB inh: -0.9; Cneo AK release: -0.9; SKN-1 inh: -0.2; Ecoli rRNA inh: -3.5; MT1-MMP act inh: 1.0

Results for O=C(C[C@H]1CC[C@H](NC(=O)Nc2ccc(F)cc2)[C@@H](CO)O1)NCc1cccc(F)c1 ?
Cneo AK release: 1.2; Ecoli rRNA inh: 2.1

What do the screens show for `CC=Cc1ccc2n(c1=O)C[C@@H]1[C@@H](CO)[C@H](C(=O)NCCC)N(C(=O)CC)[C@H]21` (mixture of isomers)?
Cneo AK release: -2.2; Ecoli rRNA inh: -0.6

How did C[C@@H]1CN([C@@H](C)CO)C(=O)c2cc(NC(=O)Nc3cccc4ccccc34)ccc2O[C@@H](C)CCCCO[C@H]1CN(C)S(=O)(=O)c1ccc(F)cc1 do in these assays?
Ecoli rRNA inh: 1.6

Results for CC(C)(C)Nc1nc2nonc2nc1NC(C)(C)C ?
hiPSC survival: 1.1; DAGLB inh: -0.9; Cneo AK release: 0.4; SKN-1 inh: 6.7; Ecoli rRNA inh: -49.3*; MT1-MMP act inh: 7.9

Results for Fc1cccc(-c2cc3nc4c(c(NCc5ccco5)n3n2)CCCC4)c1 ?
hiPSC survival: 0.0; DAGLB inh: 0.2; Cneo AK release: 1.3; SKN-1 inh: 14.5; Ecoli rRNA inh: -32.0*; MT1-MMP act inh: -9.8

What do the screens show for `Cc1noc(C)c1S(=O)(=O)N(C)C[C@@H]1OCCCC[C@@H](C)Oc2ccc(NC(=O)CCCN(C)C)cc2C(=O)N([C@H](C)CO)C[C@@H]1C`?
Cneo AK release: -0.6; Ecoli rRNA inh: -0.2

How did Cc1cc(C)cc(NC(=O)COC(=O)CCC2CCCC2)c1 do in these assays?
hiPSC survival: -2.1; DAGLB inh: -11.5; Cneo AK release: 0.0; SKN-1 inh: -8.3; Ecoli rRNA inh: -5.5; MT1-MMP act inh: 0.9

How did COc1cc(OC)nc(Oc2ccccc2C(=O)Oc2ccccc2Cl)n1 do in these assays?
hiPSC survival: -2.3; DAGLB inh: -10.8; Cneo AK release: 0.1; SKN-1 inh: 2.9; Ecoli rRNA inh: -22.7*; MT1-MMP act inh: 5.8

What do the screens show for `CO[C@@H]1CN(C)C(=O)c2cc(NS(=O)(=O)C3CCCCC3)ccc2OC[C@H](C)NC[C@@H]1C`?
Cneo AK release: 85.6*

What do the screens show for `C[C@H](CO)N1C[C@H](C)[C@@H](CN(C)C(=O)Nc2ccccc2)Oc2ccc(NC(=O)Nc3ccc(F)cc3)cc2CC1=O`?
Cneo AK release: -2.3; Ecoli rRNA inh: -0.5

What do the screens show for `Cc1ccc(S(=O)(=O)Nc2ccc3c(c2)C(=O)N([C@H](C)CO)C[C@H](C)[C@H](CN(C)C(=O)CCC(F)(F)F)OCCCC[C@@H](C)O3)cc1`?
Cneo AK release: -4.1; Ecoli rRNA inh: 1.0

What do the screens show for `CCc1nc(NCc2ccccc2)c(C#N)c2c1CCCC2`?
hiPSC survival: -0.4; DAGLB inh: -13.7; Cneo AK release: 0.6; SKN-1 inh: 8.2; Ecoli rRNA inh: 12.8; MT1-MMP act inh: 2.8

What do the screens show for `S=c1[nH]nc(COc2ccccc2)n1/N=C/c1ccccc1Cl`?
hiPSC survival: -0.4; DAGLB inh: 6.9; Cneo AK release: 0.9; SKN-1 inh: 15.2; Ecoli rRNA inh: -24.2*; MT1-MMP act inh: 1.3

What do the screens show for `Cc1ccc(-c2csc(NC(=O)c3cccc(C)c3)c2C(=O)O)cc1`?
hiPSC survival: -0.3; DAGLB inh: 16.2; Cneo AK release: -0.3; SKN-1 inh: 11.4; Ecoli rRNA inh: -38.4*; MT1-MMP act inh: 3.6

How did Cc1ccc(N=Cc2cc(Cc3ccccc3Cl)cc([N+](=O)[O-])c2O)c(O)c1 do in these assays?
hiPSC survival: -1.3; DAGLB inh: 21.5; SKN-1 inh: -1.5; MT1-MMP act inh: -0.7

What do the screens show for `c1ccc(-c2[nH]ncc2CN2CCN(Cc3ccc4c(c3)OCO4)CC2)cc1`?
hiPSC survival: -0.2; DAGLB inh: -2.8; SKN-1 inh: 4.2; Ecoli rRNA inh: -46.8*; MT1-MMP act inh: -1.6

Results for O=C(Nc1nc(-c2ccc(S(=O)(=O)N3CCCC3)cc2)cs1)c1cccs1 ?
hiPSC survival: -0.6; DAGLB inh: -6.1; Cneo AK release: 3.1; SKN-1 inh: 37.6*; MT1-MMP act inh: -10.7

How did CNC(=O)C[C@@H]1CC[C@H]2[C@@H](COC[C@H](O)CN2Cc2ccc(C(F)(F)F)cc2)O1 do in these assays?
Cneo AK release: -1.0; Ecoli rRNA inh: -0.3

How did Cc1c(Cc2ccccc2)sc(NC(=O)C(C)(C)C)c1C(N)=O do in these assays?
hiPSC survival: 0.8; DAGLB inh: 0.3; SKN-1 inh: 2.0; Ecoli rRNA inh: -29.9*; MT1-MMP act inh: -6.9
